Data set [1] concerns the target Histamine H3 receptor (Homo sapiens, UniProt Q9Y5N1). Put plainly: Displacement of [3H]Nalpha-methylhistamine from recombinant human H3 receptor expressed in HEK293 cells after 90 mins by liquid scintillation counting method. Type of data set: cell-based. In outline:
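Thawed, homogenized membranes from HEK-293 cells stably expressing full-length human H3R, incubated 90 min at RT with shaking with 2 nM [3H]Nα-methylhistamine (KD 3.08 nM) and 5–11 concentrations (0.01 nM–10 µM). Nonspecific binding with pitolisant 10 µM. GF/B filtration (0.3% PEI), ice-cold water washes, scintillation counting. Ki by Cheng-Prusoff; mean (95% CI), ≥3 experiments in at least duplicate.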

For data set [2], the species on record is Cavia porcellus. Briefly: (§1) Antagonist activity at muscarinic receptor in guinea pig ileum assessed as carbachol-induced ileum contraction measured after 15 mins. In outline:
(§2)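 Male guinea-pig ileum (300-400 g), 2 cm segments in Krebs solution at 37°C, pH 7.4, O2/CO2 19:1, 0.5 g resting tension, 60 min equilibration. Cumulative agonist curves were run with histamine (10 nM–10 µM; H1) or carbachol (3 nM–3 µM; muscarinic), then repeated after 15 min with one antagonist concentration per tissue. Responses were taken as % of first-curve Emax, with pA2 from Schild analysis or pKB from the concentration ratio.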

The test system of data set [3] is Rattus norvegicus. Put plainly: Reversal of RAMH-induced dipsogenia in ip dosed Krf:(WI) WU rat assessed as inhibition of drinking response pretreated for 30 mins followed by RAMH stimulation for 20 mins measured for 30 mins. Type of data set: functional. In outline:
(§3)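 Male Wistar Krf:(WI) WU rats (<250 g), 6–8 per group. Compound, pitolisant or vehicle (1% Tween 80) given i.p. 30 min before RAMH 10 mg/kg i.p. Water intake measured for 30 min, starting 20 min after RAMH. Inhibition = 100 − (individual intake / RAMH-group intake) × 100. ED50 by log-probit with 95% CL; one-way ANOVA with Dunnett.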

The subject of data set [4] is Mus musculus. Briefly: Reversal of scopolamine-induced memory deficit in Albino Swiss CD-1 mouse assessed as increase in step through latency time at 2.5 to 30 mg/kg, ip treated for 1 hr before training followed by scopolamine challenge 30 mins before training measured 24 hrs after training trial by passive avoidance test. The data set is classed as functional, organism-based.

Data set [5] deals with Histamine H1 receptor (Cavia porcellus) (UniProt P31389). Put plainly: Antagonist activity at H1 receptor in guinea pig ileum assessed as inhibition of histamine-induced ileum contraction measured after 15 mins. The procedure, abridged:
as §2

The test system of data set [6] is Mus musculus. Put plainly: Reversal of scopolamine-induced memory deficit in Albino Swiss CD-1 mouse assessed as increase in step through latency time at 2.5 to 30 mg/kg, ip treated for 1 hr prior to testing followed by scopolamine challenge measured after 30 mins by passive avoidance test. The data set is classed as functional, organism-based.
For data set [7], the species on record is Cavia porcellus. Put plainly: Agonist activity at muscarinic receptor in guinea pig ileum assessed as induction of ileum contraction measured after 15 mins.
Data set [8] is described as follows: Drug metabolism in human liver microsomes after 2 hrs by UPLC analysis. Type of data set: ADME, microsome. The following applies: read-out: Drug metabolism. In outline: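 Incubation with human liver microsomes for 120 min; reaction mixture analysed by UPLC-MS, with MS fragmentation used to identify metabolites. In silico site-of-metabolism prediction run alongside.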

Data set [9] addresses Histamine H1 receptor (Cavia porcellus) (UniProt P31389). Put plainly: Agonist activity at H1 receptor in guinea pig ileum assessed as induction of ileum contraction measured after 15 mins.
In data set [10] the test system is Mus musculus. Put plainly: Anticonvulsant activity in ip dosed maximal electroshock induced seizure TO mouse model assessed as suppression of tonic hind limb extension pretreated for 30 to 45 mins followed by maximal electroshock induction. Type of data set: functional, organism-based.
In data set [11] the target is Histamine H1 receptor (Cavia porcellus) (UniProt P31389). Put plainly: Competitive antagonist activity at H1 receptor in guinea pig ileum assessed as inhibition of histamine-induced ileum contraction measured after 15 mins. The procedure, abridged:
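Ileum from male guinea pigs cut into 2 cm segments in Krebs at 37°C, pH 7.4, O2/CO2 19:1, 0.5 g resting tension, equilibrated 60 min. Cumulative histamine curve (10 nM–10 µM), then 15 min with one antagonist concentration per tissue and a repeat curve. Responses are % of first-curve max. pA2 comes from Schild analysis if slope ≈1, otherwise pKB from concentration ratio; 4–8 repeats.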

The test system of data set [12] is Mus musculus. Briefly: Anticonvulsant activity in maximal electroshock induced seizure TO mouse model assessed as suppression of tonic hind limb extension at 10 mg/kg, ip pretreated for 30 to 45 mins followed by maximal electroshock induction. Type of data set: functional, organism-based.
Data set [13] in a line: as §1. The settings on record: Cavia porcellus, 0.25 h; read-out: pA2 (converted). In outline:
as §2

The test system of data set [14] is Mus musculus. Put plainly: Toxicity in TO mouse model assessed as mortality at 10 mg/kg, ip. The data set is classed as organism-based. The following applies: in vivo.
In data set [15] the test system is Rattus norvegicus. Briefly: Reversal of RAMH-induced dipsogenia in Krf:(WI) WU rat assessed as inhibition of drinking response at 1.25 mg/kg, ip pretreated for 30 mins followed by RAMH stimulation for 20 mins measured for 30 mins relative to control. The data set is classed as functional. The procedure, abridged: as §3
The target of data set [16] is Histamine H4 receptor (Homo sapiens, UniProt Q9H3N8). Put plainly: Inhibition of human H4 receptor.
Chain of Histamine H4 receptor (Q9H3N8 whole entry): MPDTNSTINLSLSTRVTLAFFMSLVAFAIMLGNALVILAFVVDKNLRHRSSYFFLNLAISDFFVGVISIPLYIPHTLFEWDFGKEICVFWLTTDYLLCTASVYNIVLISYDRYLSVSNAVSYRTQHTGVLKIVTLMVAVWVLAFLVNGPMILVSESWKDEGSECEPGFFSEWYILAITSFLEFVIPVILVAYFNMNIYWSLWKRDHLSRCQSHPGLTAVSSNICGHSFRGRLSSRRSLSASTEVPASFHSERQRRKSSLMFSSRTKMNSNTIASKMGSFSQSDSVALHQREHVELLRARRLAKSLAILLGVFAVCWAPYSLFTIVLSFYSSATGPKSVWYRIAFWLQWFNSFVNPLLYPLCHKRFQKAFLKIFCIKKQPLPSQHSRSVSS

SMILES strings stand for the structures. Activity calls are given as the source filed them. The rule behind the calls is not given here.

From ChEMBL document CHEMBL4152242, “Synthesis and biological activity of novel tert-butyl and tert-pentylphenoxyalkyl piperazine derivatives as histamine H3R ligands” (Eur J Med Chem, 2018) come the findings set out here.

Chain of Histamine H3 receptor (Q9Y5N1 whole entry): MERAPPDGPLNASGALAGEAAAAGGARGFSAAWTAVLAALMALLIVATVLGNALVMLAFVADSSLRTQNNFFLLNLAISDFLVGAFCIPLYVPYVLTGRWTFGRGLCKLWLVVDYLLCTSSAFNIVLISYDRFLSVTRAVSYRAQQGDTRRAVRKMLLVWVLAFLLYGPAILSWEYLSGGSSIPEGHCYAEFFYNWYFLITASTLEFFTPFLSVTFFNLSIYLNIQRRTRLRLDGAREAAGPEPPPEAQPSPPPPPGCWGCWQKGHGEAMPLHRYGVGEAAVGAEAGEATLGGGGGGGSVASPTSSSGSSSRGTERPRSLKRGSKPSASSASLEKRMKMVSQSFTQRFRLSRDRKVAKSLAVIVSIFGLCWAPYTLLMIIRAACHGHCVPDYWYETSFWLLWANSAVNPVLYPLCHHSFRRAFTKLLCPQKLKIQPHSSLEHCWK
Chain of Histamine H1 receptor (Cavia porcellus) (P31389 whole entry): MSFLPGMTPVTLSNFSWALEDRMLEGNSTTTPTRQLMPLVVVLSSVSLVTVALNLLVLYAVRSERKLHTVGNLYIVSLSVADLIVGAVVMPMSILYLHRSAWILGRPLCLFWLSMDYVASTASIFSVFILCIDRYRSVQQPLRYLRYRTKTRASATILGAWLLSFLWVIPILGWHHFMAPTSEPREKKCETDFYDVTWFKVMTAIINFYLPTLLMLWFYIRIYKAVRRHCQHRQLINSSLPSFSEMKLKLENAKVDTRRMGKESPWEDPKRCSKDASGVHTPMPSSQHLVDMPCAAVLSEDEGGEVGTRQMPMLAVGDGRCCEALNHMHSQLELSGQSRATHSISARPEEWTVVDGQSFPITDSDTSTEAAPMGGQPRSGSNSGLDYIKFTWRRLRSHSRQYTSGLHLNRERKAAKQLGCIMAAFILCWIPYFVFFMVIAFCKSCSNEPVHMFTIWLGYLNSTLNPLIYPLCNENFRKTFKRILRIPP

`CC(C)(C)c1ccc(OCCCN2CCN(c3ccccn3)CC2)cc1`: the Ki in data set [1] is > 10 µM.
With `CCC(C)(C)c1ccc(OCCCCN2CCN(c3ncccn3)CC2)cc1`, the Ki in data set [1] turned out to be 2.26 µM.
Regarding `CCC(C)(C)c1ccc(OCCCCN2CCN(c3ccccn3)CC2)cc1`, the inhibition constant Ki in data set [1] is 0.482 µM.
`CC(C)(C)c1ccc(OCCCCN2CCN(c3ncccn3)CC2)cc1`: the Ki in data set [1] is 0.883 µM.
On to `CC(C)(C)c1ccc(OCCCCN2CCN(c3ccccn3)CC2)cc1`, for which the Ki in data set [1] was determined as 2.96 µM.
On to `CC(C)(C)c1ccc(OCCCN2CCCCC2)cc1`, for which the Ki in data set [1] amounted to 0.022 µM.
With `CCC(C)(C)c1ccc(OCCCN2CCN(c3ccccn3)CC2)cc1`, the Ki in data set [1] worked out at 5.2 µM.
Consider `CC(C)(C)c1ccc(OCCCCN2CCN(C(=O)C3CCCO3)CC2)cc1` (stereo not given), for which, in data set [1], the Ki is > 10 µM.
In the case of `CCC(C)(C)c1ccc(OCCCN2CCN(c3cnccn3)CC2)cc1`, the inhibition constant Ki in [1] is 6.21 µM.
In the case of `CC(C)(C)c1ccc(OCCCCN2CCN(c3ccncc3)CC2)cc1`, the inhibition entry in data set [2], in data set [3] and in [5] was “Dose-dependent effect” in each case. Moreover, the values for the negative logarithm of the Kb (pKb) in data set [2] and in data set [11] were 6.39 and 6.15, respectively. In data set [3], the ED50 was determined as 10.7 mg/kg. Moreover, the Ki in [1] was found to be 0.0378 µM. In data set [4], the outcome was Active. The result in [6], in [7] and in data set [9] was inactive. Moreover, in data set [8], the metabolised at 2 h worked out at 30%. Besides, the Activity result in [10] was “Dose-dependent effect”.
In the case of `CCC(C)(C)c1ccc(OCCCCN2CCN(C(=O)C3CCCO3)CC2)cc1` (stereo not given), the Ki in data set [1] is > 10 µM.
Turning to `CCC(C)(C)c1ccc(OCCCCN2CCN(c3cccnc3)CC2)cc1`, the inhibition constant Ki in data set [1] is > 10 µM.
For the compound `CCC(C)(C)c1ccc(OCCCN2CCN(c3ccncc3)CC2)cc1`, the Ki in data set [1] is 0.0306 µM. Further, the outcome in data set [12] was Active.
Consider `CN1[C@@H]2CC[C@H]1C[C@@H](OC(=O)C(CO)c1ccccc1)C2` (stereo not given in full) [ATROPINE], for which, in data set [13], the Kb was 0.00104 µM.
For the compound `O=C1NC(=O)C(c2ccccc2)(c2ccccc2)N1` [PHENYTOIN], in data set [14], the Activity result is on record as “Non-Toxic”. The result in [12] was Active.
In the case of `CCC(C)(C)c1ccc(OCCCCN2CCN(c3ccncc3)CC2)cc1`, the Ki in [1] is 0.12 µM. In addition, the result in data set [12] was Active.
`CC(C)(C)c1ccc(OCCCN2CCN(c3cnccn3)CC2)cc1`: in data set [1], the inhibition constant Ki worked out at 8.74 µM.
Consider `CCC(C)(C)c1ccc(OCCCN2CCN(c3ncccn3)CC2)cc1`, for which, in data set [1], the Ki is 5.41 µM.
Turning to `CC(C)(C)c1ccc(OCCCN2CCN(c3ncccn3)CC2)cc1`, the Ki in [1] is 3.83 µM.
As to `CC(C)(C)c1ccc(OCCCCN2CCN(c3cnccn3)CC2)cc1`, in data set [1], the inhibition constant (Ki) is 5.48 µM.
With `CCC(C)(C)c1ccc(OCCCN2CCN(C(=O)C3CCCO3)CC2)cc1` (stereo not given), the Ki in [1] was > 10 µM.
As for `CC(C)(C)c1ccc(OCCCN2CCN(C(=O)C3CCCO3)CC2)cc1` (stereo not given), the Ki in [1] is > 10 µM.
Take `Clc1ccc(CCCOCCCN2CCCCC2)cc1` [PITOLISANT]: the inhibition in vivo at 1.25 mg/kg in [15] is 87.4%. Also, in data set [16], the inhibition constant (Ki) was > 100 µM.
`CC(C)(C)c1ccc(OCCCCN2CCN(c3cccnc3)CC2)cc1`: the Ki in data set [1] turned out to be 3.42 µM.
For `CCC(C)(C)c1ccc(OCCCCN2CCN(c3cnccn3)CC2)cc1`, the Ki in [1] amounted to 0.683 µM.
As for `CCC(C)(C)c1ccc(OCCCN2CCN(c3cccnc3)CC2)cc1`, the inhibition constant Ki in [1] is 3.65 µM.
As to `CC(C)(C)c1ccc(OCCCN2CCN(c3cccnc3)CC2)cc1`, in [1], the Ki was 8.16 µM.
On to `CC(C)(C)c1ccc(OCCCN2CCN(c3ccncc3)CC2)cc1`, for which the inhibitory constant (Ki) in data set [1] worked out at 0.016 µM. Besides, the result in data set [12] was Active.
